Screening data from PubChem.
In the library only some 2.5% were active in any assay of this set; here they are far more common.
SR-BI DiI-HDL act: enhances SR-BI lipid uptake from DiI-HDL | 320,000 tested, 0.096% active | CHO ldlA[mSR-BI] cells, DiI-HDL uptake fluorescence, 3 h; 100 = double the neutral-control signal | activation, % at 12.5 µM;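 active = mean replicate activation of at least 60% and every replicate at or above 60%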;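 also: 0% = median plate neutral-control signal and 100% = twice that signal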
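Material: SR-BI-overexpressing, LDLR-lacking CHO cells; schedule: compound exposure 3 h, 37 °C; reagent: DiI-labelled HDL at 10 µg/mL final; technique: bottom-read fluorescence, 550/595 nm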
Vif imaging: HIV Vif inhibition | HEK293T cells, Vif self-association by quenched fluorescence, imaging, 24 h | inhibition, % at 7.49 µM | 340,000 tested, 0.35% active; in the data active = inhibition above about 50%, passing the limit was not always enough
SMARCA2 activ: activators of SMARCA2 function; MG213 cells, MMTV-luciferase reporter, dexamethasone, overnight; activation, % at 9.1 µM; 370,000 tested, 1% active; in the data active = activation above about 7.8%;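 also: 0% = vehicle wells and 100% = reference activator wells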
H9c2 TAG inh: triacylglycerol accumulation inhibition. 230,000 tested, 0.66% active. AID 651582. inhibition, % at 12.5 µM. H9c2 cells, Nile Red lipid (TAG) fluorescence; cells loaded with 200 µM oleic acid;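 active = pattern-corrected inhibition of lipid staining of at least 50% with the nuclear-stain viability signal not falling by more than 50%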;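 also: 0% = DMSO wells and 100% = triacsin C control wells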
SR-BI DiI inh: inhibitors of mouse SR-BI mediated HDL lipid uptake; inhibition, % at 12.5 µM; 320,000 tested, 0.96% active; ldlA[mSR-BI] CHO cells, DiI-HDL uptake fluorescence, 3 h; Q61009; AID 488896;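 active = mean replicate inhibition of at least 70% and a set share of replicates each scoring 70 or more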;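 also: 0% = median of neutral control wells and 100% = median of positive control wells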
Target sequence (Q61009 whole entry, looked up): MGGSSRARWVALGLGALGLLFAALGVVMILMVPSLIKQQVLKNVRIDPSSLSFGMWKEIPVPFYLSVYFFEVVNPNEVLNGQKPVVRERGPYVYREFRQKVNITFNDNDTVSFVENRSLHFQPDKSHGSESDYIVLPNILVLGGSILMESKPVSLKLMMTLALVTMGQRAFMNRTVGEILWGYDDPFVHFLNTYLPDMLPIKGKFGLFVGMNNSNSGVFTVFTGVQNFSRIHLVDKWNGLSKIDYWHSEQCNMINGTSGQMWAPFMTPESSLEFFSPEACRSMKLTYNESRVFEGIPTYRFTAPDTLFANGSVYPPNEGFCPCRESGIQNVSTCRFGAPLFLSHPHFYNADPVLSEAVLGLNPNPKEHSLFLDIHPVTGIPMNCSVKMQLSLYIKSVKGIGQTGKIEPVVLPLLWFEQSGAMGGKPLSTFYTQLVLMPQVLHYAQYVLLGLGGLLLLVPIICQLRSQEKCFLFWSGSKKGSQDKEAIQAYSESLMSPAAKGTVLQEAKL
SMARCA2 conf: confirmation of SMARCA2 (BRM) function activators; MG213 cells, MMTV-luciferase with dexamethasone, luminescence, overnight; MG213 cells expressing E1A, Rb sequestered; DMSO wells 0%, reference activator 100%; AID 652260; shares compounds with SMARCA2 activ; activation, % at 9.1 µM; 3,500 tested, 30% active;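 active = activation above its plate's cutoff, the mean activation of tested wells plus 3 SD, cut at about 7.9% in these data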
GAL4-VP16 Luc: GAL4-VP16 reporter activation counter-screen; 3,500 tested, 41% active; HEK293 GAL4-VP16 pG5luc reporter, luciferase luminescence; scaled: DMSO wells 0%, SAHA wells 100%; shares compounds with SMARCA2 activ; AID 686939; activation, % at 9.1 µM;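 active = activation above the solvent-only control well mean plus 3 SD, averaged across control plates, cut at about 5.2% in these data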
Active calls of the source: *; ? = inconclusive; / = no result given.

SMILES	SR-BI DiI-HDL act	Vif imaging	SMARCA2 activ	H9c2 TAG inh	SR-BI DiI inh	SMARCA2 conf	GAL4-VP16 Luc
Cc1cc(C)cc(C(=O)NCC(=O)OCC(=O)N2CCCC2)c1	/	21	8.5*	-5	/	0	1
O=C(O)CNC(=O)c1ccc(NC(=O)/C(=C/c2cccc([N+](=O)[O-])c2)NC(=O)c2ccco2)cc1	15	-7	2	6	-15	/	/
COc1cccc(C(=O)Nc2nnc(-c3cccs3)s2)c1	8	8	8.3*	9	-8	12*	14*
COC(=O)[C@]12C[C@H](CC(=O)NCCC(C)C)C(=O)N(Cc3ccc(Cl)cc3Cl)C1=C[C@H](COCc1ccccc1)O[C@@H]2C	/	/	-1	/	/	/	/
CN(C)c1ccc(/C=N\NC(=O)c2csnn2)cc1	-9	37	8.4*	31	9	15*	10*
Cn1sccc1=O	11	22	9.4*	14	-11	17*	2
Fc1ccc(OCc2nc3ccccc3s2)cc1	27	0	9.1*	-11	-27	7	12*
CCCc1nc(-c2cc3ccc(C)cc3[nH]c2=O)no1	/	-1	9.2*	2	/	-1	2
C/C(CC(=O)Nc1ccc(F)cc1)=N\NC(=O)c1ccccn1	0	-2	9.2*	-8	0	-3	5
O=C(Nc1ccc(-c2cn3c(n2)SCC3)cc1)c1ccco1	-5	4	14*	5	5	8	10*
CN1CCC(=NNC(=O)C(=O)Nc2ccccc2)CC1	1	4	8.2*	/	-1	6	2
Nc1cccn2c(-c3ccc(Cl)cc3)cnc12	-40	7	9.3*	1	40	15*	20*
O=[N+]([O-])c1cccc(COc2ccc(CO)cc2)c1	/	/	9.4*	/	/	9.1*	13*
Cc1ccc(C(=O)Nc2ccc(N3CCN(C)CC3)cc2)cc1	-6	-2	-1	/	6	/	/
CN1CCN(CCCNc2nc3ccccc3c3nc(-c4ccccc4)nn23)CC1	/	0	4	18	/	/	/
O=C(N/N=C\c1ccccn1)c1ccccc1O	21	?	13*	0	-21	-10	11*
O=C(NC1CCCCN(Cc2cccc(C(F)(F)F)c2)C1=O)c1ccc(Cl)cc1 (stereo not given)	/	/	-3	/	/	/	/
CCOC(=O)c1cc(C)n(-c2c(C)n(C)n(-c3ccccc3)c2=O)c1C	1	5	2	/	-1	/	/
N#Cc1cc(C#N)c(N2CCN(c3ccccn3)CC2)nc1N	9	-3	9.1*	/	-9	16*	11*
CCCc1cc(C(=O)N2CCCC(N3CCN(c4ccccc4F)CC3)C2)n(C)n1 (stereo not given)	-40	-1	2	9	40	/	/
Cc1ccc(-n2c(COc3ccccc3)nnc2SCC(=O)Nc2ccc3c(c2)OCO3)cc1	/	/	1	/	/	/	/
CCCCCCCCN1C(=O)[C@@H](CC(=O)N2CCCCC2)C[C@@]2(C(=O)OC)C1=C[C@H](C(C)(C)C)O[C@@H]2C	/	/	-2	/	/	/	/
CCN(CC)CCNc1ccc(C)c2sc3ccc(O)cc3c(=O)c12	-30	-16	8.4*	59*	30	18*	5
Cc1ccc(/C(C#N)=C\c2ccc(N3CCOCC3)o2)cc1	-45	3	9.1*	/	45	14*	21*
O=C(/C=C(\Nc1ccc(Cl)c(C(F)(F)F)c1)c1ccccc1)c1ccccc1	/	/	-2	/	/	/	/
Nc1cccn2c(-c3ccc(Cl)c(Cl)c3)cnc12	-44	-3	6	17	44	/	/
Cc1ccc(S(=O)(=O)NCc2ccc3c(c2)OCO3)cc1	/	/	0	/	/	/	/
Fc1cccc(F)c1-n1c(CN2CCOCC2)csc1=S	-2	8	8.7*	/	2	-1	-1
